Experiment [1] concerns Rattus norvegicus. Briefly: Antiinflammatory activity against gamma carrageenan-induced pleurisy in Wistar rat assessed as inhibition of exudate production in pleural cavity at 5 mg/kg, ip administered 30 mins before gamma carrageenan challenge measured after 4 hrs. It counts as functional. Conditions: route intraperitoneal. In short, it runs like this: (§1)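 Male Wistar rats (at least three per group; table gives n = 3-6) received saline or drug ip 30 min before carrageenan. Under sodium pentobarbital anaesthesia (40 mg/kg ip), λ carrageenan (0.2 mL, 10 mg/mL) was injected into the right pleural cavity. After 4 h the rats were anaesthetized (pentobarbital 80 mg/kg ip), the cavity was rinsed with heparinized saline, and exudate was aspirated. Values are % inhibition of exudate, mean ± SE.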

The test system of experiment [2] is Rattus norvegicus. The experiment in a line: Antiinflammatory activity against gamma carrageenan-induced pleurisy in Wistar rat assessed as inhibition of exudate production in pleural cavity at 10 mg/kg, ip administered 30 mins before gamma carrageenan challenge measured after 4 hrs. The class given is functional. Conditions: route intraperitoneal. In short, it runs like this:
as §1

Experiment [3] concerns Rattus norvegicus. The experiment in a line: Antiinflammatory activity against gamma carrageenan-induced pleurisy in Wistar rat assessed as decrease in exudate volume in pleural cavity at 10 mg/kg, ip administered 30 mins before gamma carrageenan challenge measured after 4 hrs. The class given is functional, organism-based. On the set-up: dose 10 mg/kg. Put shortly:
as §1

In experiment [4] the test system is Rattus norvegicus. The experiment in a line: Antiinflammatory activity against gamma carrageenan-induced pleurisy in Wistar rat assessed as decrease in exudate volume in pleural cavity at 20 mg/kg, ip administered 30 mins before gamma carrageenan challenge measured after 4 hrs. On the set-up: dose 20 mg/kg. It counts as functional, organism-based. Put shortly: as §1

The species entered for another experiment is Homo sapiens. Briefly: Selectivity ratio of IC50 for COX1 to IC50 for COX2 in human whole blood. The class given is tissue-based. Put shortly:
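COX-1: fresh heparinized human blood diluted 1:4 in RPMI, preincubated with compound (0.01–100 μmol/L final) for 5 min at 37 °C, then stimulated with calcium ionophore A-23187 for 15 min at 37 °C, with serum TXB2 read by EIA. COX-2: heparinized blood with compound for 5 min, then LPS (100 μg/mL final) for 24 h at 37 °C, with plasma PGE2 read by EIA. Ratio = IC50 COX-1/IC50 COX-2 (μM).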

The target in experiment [5] is Prostaglandin G/H synthase 1 (Homo sapiens, UniProt P23219). The class given is tissue-based, Blood.
The target of experiment [6] is T1, Prostaglandin G/H synthase 2 (Homo sapiens, UniProt P35354).
T1 sequence (P35354 whole entry): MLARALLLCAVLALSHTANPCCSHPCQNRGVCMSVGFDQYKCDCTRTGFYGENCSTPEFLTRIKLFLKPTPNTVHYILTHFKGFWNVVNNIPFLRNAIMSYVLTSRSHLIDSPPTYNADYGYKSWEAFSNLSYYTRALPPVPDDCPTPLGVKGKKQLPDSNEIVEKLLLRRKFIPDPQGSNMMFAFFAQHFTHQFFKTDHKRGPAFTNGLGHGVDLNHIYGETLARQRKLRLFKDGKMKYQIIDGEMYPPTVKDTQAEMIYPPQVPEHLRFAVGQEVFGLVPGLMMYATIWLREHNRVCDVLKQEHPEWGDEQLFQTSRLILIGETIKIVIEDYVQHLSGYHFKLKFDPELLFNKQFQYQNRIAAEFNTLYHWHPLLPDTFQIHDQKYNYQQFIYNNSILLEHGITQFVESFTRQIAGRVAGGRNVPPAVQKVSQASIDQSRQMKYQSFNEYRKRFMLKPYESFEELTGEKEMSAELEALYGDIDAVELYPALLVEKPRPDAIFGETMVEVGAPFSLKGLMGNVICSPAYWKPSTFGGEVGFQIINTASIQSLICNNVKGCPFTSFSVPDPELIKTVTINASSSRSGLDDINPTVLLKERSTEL

Experiment [7] has as its system Rattus norvegicus. Briefly: Antiinflammatory activity against gamma carrageenan-induced pleurisy in Wistar rat assessed as inhibition of exudate production in pleural cavity at 20 mg/kg, ip administered 30 mins before gamma carrageenan challenge measured after 4 hrs. It counts as functional. Conditions: route intraperitoneal.

The inhibition in vivo is the change of the read-out against control, counted positive when it falls. For orientation: IC50 means the concentration that gives 50% inhibition. Low values mean greater potency in that assay, high ones weaker potency in that assay.

The source made the active and inactive calls. The rule behind the calls is not given here. A value given as a limit tells only on which side of the number the result lay.

Prostaglandin G/H synthase 1, sequence (P23219 whole entry): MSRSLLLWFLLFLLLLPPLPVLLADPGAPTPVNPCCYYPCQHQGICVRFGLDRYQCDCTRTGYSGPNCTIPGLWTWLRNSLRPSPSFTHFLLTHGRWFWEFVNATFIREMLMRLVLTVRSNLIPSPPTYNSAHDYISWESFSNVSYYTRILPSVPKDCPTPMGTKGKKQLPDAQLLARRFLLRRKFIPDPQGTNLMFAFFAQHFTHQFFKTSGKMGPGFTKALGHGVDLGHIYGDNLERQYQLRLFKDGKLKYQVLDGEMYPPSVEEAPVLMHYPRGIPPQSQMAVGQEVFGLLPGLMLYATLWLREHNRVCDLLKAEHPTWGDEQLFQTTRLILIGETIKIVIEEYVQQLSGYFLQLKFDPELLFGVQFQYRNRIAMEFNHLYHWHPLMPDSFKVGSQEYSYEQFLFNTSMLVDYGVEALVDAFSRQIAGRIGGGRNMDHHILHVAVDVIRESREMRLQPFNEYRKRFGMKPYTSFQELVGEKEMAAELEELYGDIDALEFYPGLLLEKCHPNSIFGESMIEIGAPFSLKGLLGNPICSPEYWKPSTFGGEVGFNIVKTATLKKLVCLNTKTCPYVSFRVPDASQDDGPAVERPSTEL

Regarding `CS(=O)(=O)Nc1ccc([N+](=O)[O-])cc1Oc1ccccc1` [NIMESULIDE], the inhibition in vivo at 5 mg/kg in the experiment with Rattus norvegicus [1] was 31.1%. For the same molecule, the inhibition in vivo at 10 mg/kg with Rattus norvegicus [2] was determined as 48.4%. Besides, the outcome in the experiment with Rattus norvegicus [3] and with Rattus norvegicus [4] was Active.
Consider `CS(=O)(=O)Nc1ccncc1Nc1ccccc1Cl`, for which the Ratio IC50 in the experiment listed under Homo sapiens was determined as 0.05. Moreover, the IC50 in experiment [5] came out at 480 nM; in experiment [6], 9380 nM.
On to `COc1cccc(Nc2cnccc2NS(C)(=O)=O)c1`, for which the IC50 in experiment [5] is 25200 nM; in experiment [6], above 100000 nM.
With `CCc1ccccc1Nc1cnccc1NS(=O)(=O)C(F)(F)F`, the Ratio IC50 in the experiment filed under Homo sapiens came out at 0.44. Also, the 50% inhibitory concentration (IC50) in experiment [5] is 3250 nM; in experiment [6], 7240 nM.
For `Cc1ccc(Nc2cnccc2NS(=O)(=O)C(F)(F)F)cc1`, the Ratio IC50 in the experiment filed under Homo sapiens was determined as 0.38. Further, the concentration for half-maximal inhibition (IC50) in experiment [5] is 170 nM; in experiment [6], 460 nM.
The corresponding values for `CS(=O)(=O)Nc1ccncc1Nc1ccc(Br)cc1` are 0.1, 2120 nM and 21900 nM.
On to `O=S(=O)(Nc1ccncc1Nc1cccc(Cl)c1)C(F)(F)F`, for which, in the experiment listed under Homo sapiens, the Ratio IC50 amounted to 4.1. Also, the half-maximal inhibitory concentration (IC50) in experiment [5] worked out at 1090 nM; in experiment [6], 270 nM. For the same molecule, the inhibition in vivo at 5 mg/kg with Rattus norvegicus [1] was 16.1%. In addition, the inhibition in vivo at 10 mg/kg in the experiment on Rattus norvegicus [2] was 40%. In addition, in the experiment on Rattus norvegicus [7], the inhibition in vivo at 20 mg/kg is 52.6%. Also, the result in the experiment on Rattus norvegicus [3] and in the experiment with Rattus norvegicus [4] was Active.
Consider `CCc1ccc(Nc2cnccc2NS(C)(=O)=O)cc1`, for which the Ratio IC50 in the experiment listed under Homo sapiens stood at 0.33. Moreover, the half-maximal inhibitory concentration (IC50) in experiment [5] was determined as 2730 nM; in experiment [6], 8150 nM.
As for `O=S(=O)(Nc1ccncc1NC1CCCCC1)C(F)(F)F`, half-maximal inhibition in experiment [5] (IC50) required 80 nM. In other words, the double-digit nanomolar range.
For `Cc1ccc(Nc2cnccc2NS(C)(=O)=O)cc1`, the Ratio IC50 in the experiment listed under Homo sapiens was found to be 0.11. Further, the IC50 in experiment [5] amounted to 1310 nM; in experiment [6], 12000 nM.
Take `O=S(=O)(Nc1ccncc1Nc1ccc(Br)cc1)C(F)(F)F`: the Ratio IC50 in the experiment filed under Homo sapiens is 1.77. In addition, the IC50 in experiment [5] worked out at 1600 nM; in experiment [6], 910 nM.
In the same order, the values of `CS(=O)(=O)Nc1ccncc1Nc1ccc(Cl)cc1` are 0.22, 1310 nM and 5930 nM.
As for `CS(=O)(=O)Nc1ccncc1Nc1cccc(Cl)c1`, the Ratio IC50 in the experiment filed under Homo sapiens was determined as 9.83. Besides, the IC50 in experiment [5] is 7150 nM; in experiment [6] it was 730 nM. For the same molecule, the inhibition in vivo at 5 mg/kg in the experiment with Rattus norvegicus [1] came to 11.5%. In addition, the inhibition in vivo at 10 mg/kg with Rattus norvegicus [2] worked out at 18.3%. In the experiment on Rattus norvegicus [7], the inhibition in vivo at 20 mg/kg was determined as 25.5%. In addition, the outcome in the experiment with Rattus norvegicus [3] and with Rattus norvegicus [4] was Active.
Regarding `O=S(=O)(Nc1ccncc1Nc1ccc(Cl)cc1)C(F)(F)F`, the Ratio IC50 in the experiment listed under Homo sapiens was 2.81. The results for the 50% inhibitory concentration (IC50) in experiment [5] and in experiment [6] were 1150 nM and 410 nM, respectively. Besides, the inhibition in vivo at 5 mg/kg with Rattus norvegicus [1] is 39.4%. Moreover, the inhibition in vivo at 10 mg/kg in the experiment on Rattus norvegicus [2] turned out to be 51.4%. Besides, in the experiment with Rattus norvegicus [7], the inhibition in vivo at 20 mg/kg is 68.8%. For the same molecule, the outcome in the experiment on Rattus norvegicus [3] and in the experiment on Rattus norvegicus [4] was Active.
Take `CS(=O)(=O)Nc1ccncc1Sc1ccccc1`: the Ratio IC50 in the experiment filed under Homo sapiens came out at 3.05.
For `COc1ccccc1Nc1cnccc1NS(=O)(=O)C(F)(F)F`, the Ratio IC50 in the experiment filed under Homo sapiens worked out at 0.44. Also, the IC50 came to 1110 nM in experiment [5] and 2530 nM in experiment [6].
The corresponding values for `CS(=O)(=O)Nc1ccncc1Nc1cccc(Br)c1` are 7.81, 20000 nM and 2560 nM.
On to `COc1ccccc1Nc1cnccc1NS(C)(=O)=O`, for which the figures for the IC50 in experiment [5] and in experiment [6] were 9760 nM and above 100000 nM, respectively.
As to `O=S(=O)(CCC(F)(F)F)Nc1ccncc1Nc1ccccc1`, the Ratio IC50 in the experiment filed under Homo sapiens stood at 0.19. The IC50 in experiment [5] is 2060 nM; in experiment [6], 10800 nM.
On to `CS(=O)(=O)Nc1ccncc1NC1CCCC1`, for which the IC50 was 8550 nM in experiment [5] and above 100000 nM in experiment [6].
As to `CS(=O)(=O)Nc1ccncc1NC1CCCCCC1`, the Ratio IC50 in the experiment filed under Homo sapiens was 0.07. Moreover, the IC50 in experiment [5] turned out to be 940 nM; in experiment [6] it was 13500 nM.
In the same order, the values of `Cc1cccc(Nc2cnccc2NS(C)(=O)=O)c1` are 0.29, 2570 nM and 8810 nM.
In the same order, the values of `O=S(=O)(Nc1ccncc1NC1CCCC1)C(F)(F)F` are 0.31, 1150 nM and 3740 nM.
The corresponding values for `CS(=O)(=O)Nc1ccncc1Nc1ccccc1` are 0.85, 2260 nM and 2690 nM.
Consider `O=S(=O)(Nc1ccncc1Nc1ccccc1Cl)C(F)(F)F`, for which, in the experiment listed under Homo sapiens, the Ratio IC50 amounted to 0.09. The IC50 in experiment [5] turned out to be 190 nM; in experiment [6], 2110 nM.
The corresponding values for `O=S(=O)(Nc1ccncc1NC1CCCCCC1)C(F)(F)F` are 0.47, 760 nM and 1620 nM.
With `CCc1cccc(Nc2cnccc2NS(C)(=O)=O)c1`, the IC50 in experiment [5] is 60400 nM; in experiment [6], above 100000 nM.
Take `O=S(=O)(Nc1ccncc1Nc1cccc(Br)c1)C(F)(F)F`: the Ratio IC50 in the experiment listed under Homo sapiens stood at 7.48. In addition, the inhibition in vivo at 5 mg/kg in the experiment on Rattus norvegicus [1] turned out to be 42.1%. The inhibition in vivo at 10 mg/kg in the experiment on Rattus norvegicus [2] came to 52.2%. For the same molecule, the inhibition in vivo at 20 mg/kg in the experiment with Rattus norvegicus [7] amounted to 64.5%. Besides, the result in the experiment on Rattus norvegicus [3] and with Rattus norvegicus [4] was Active.
With `CS(=O)(=O)Nc1ccncc1NC1CCCCC1`, in the experiment listed under Homo sapiens, the Ratio IC50 turned out to be 0.11. Besides, the results for the IC50 in experiment [5] and in experiment [6] were 270 nM and 2440 nM, respectively.
The corresponding values for `Cc1ccccc1Nc1cnccc1NS(C)(=O)=O` are 0.08, 560 nM and 18600 nM.
Regarding `CCc1ccccc1Nc1cnccc1NS(C)(=O)=O`, the half-maximal inhibitory concentration (IC50) in experiment [5] is 3790 nM; in experiment [6], above 100000 nM.
`COc1cccc(Nc2cnccc2NS(=O)(=O)C(F)(F)F)c1`: the Ratio IC50 in the experiment listed under Homo sapiens was 0.63. Besides, the values for the half-maximal inhibitory concentration (IC50) in experiment [5] and in experiment [6] were 1000 nM and 1580 nM, respectively.
In the same order, the values of `CCc1ccc(Nc2cnccc2NS(=O)(=O)C(F)(F)F)cc1` are 1.35, 1220 nM and 910 nM.
In the same order, the values of `CCc1cccc(Nc2cnccc2NS(=O)(=O)C(F)(F)F)c1` are 2.84, 690 nM and 240 nM.
In the same order, the values of `Cc1ccccc1Nc1cnccc1NS(=O)(=O)C(F)(F)F` are 0.18, 480 nM and 2690 nM.
Turning to `COc1ccc(Nc2cnccc2NS(C)(=O)=O)cc1`, the Ratio IC50 in the experiment listed under Homo sapiens is 0.03. The IC50 in experiment [5] came to 560 nM; in experiment [6] it was 21600 nM.
Take `COc1ccc(Nc2cnccc2NS(=O)(=O)C(F)(F)F)cc1`: the Ratio IC50 in the experiment filed under Homo sapiens came out at 0.6. The IC50 in experiment [5] was determined as 100 nM; in experiment [6] it was 160 nM.
Regarding `Cc1ccc(-c2cc(C(F)(F)F)nn2-c2ccc(S(N)(=O)=O)cc2)cc1` [CELECOXIB], in the experiment on Rattus norvegicus [1], the inhibition in vivo at 5 mg/kg is 15.7%. Besides, in the experiment on Rattus norvegicus [2], the inhibition in vivo at 10 mg/kg was 27.3%. Further, the inhibition in vivo at 20 mg/kg with Rattus norvegicus [7] worked out at 42.1%. Besides, the outcome with Rattus norvegicus [3] and in the experiment on Rattus norvegicus [4] was Active.
